According to ChEMBL document CHEMBL2203229, “Structure Activity Relationship Study of the Cleistriosides and Cleistetrosides for Antibacterial/Anticancer Activity” (ACS Med Chem Lett, 2012):
≈ marks a conversion by molar mass, not a printed value.

Tests used:
[1] = test system: SF-539; test: Growth inhibition of human SF539 cells after 48 hrs by sulforhodamine B assay; type: functional; settings: SF-539, 48 h
How it was run: (§1)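 Cells in RPMI 1640 with 5% FBS, plated at 5,000–40,000/well and grown 24 h. Time-zero plates fixed with TCA. Five drug concentrations, 48 h at 37 °C, 5% CO₂. Fixation with TCA (10% final for adherent lines; 16% final for suspension lines), staining with 0.4% SRB, reading at 515 nm. GI50 is the concentration giving a 50% reduction in net protein increase relative to time zero.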

[2] = test system: SR; test: Growth inhibition of human SR cells after 48 hrs by sulforhodamine B assay; type: functional; how it was run: as §1
[3] = test system: RPMI-8226; test: Growth inhibition of human RPMI8226 cells after 48 hrs by sulforhodamine B assay; type: functional; settings: RPMI-8226, 48 h; how it was run: as §1
[4] = test system: OVCAR-3; test: Growth inhibition of human OVCAR3 cells after 48 hrs by sulforhodamine B assay; type: functional; settings: OVCAR-3, 48 h; how it was run: as §1
[5] = test system: Escherichia coli; test: Antibacterial activity against Escherichia coli K-12 BAS901 harboring genetically modified imp-4213, zab4292::Tn5 assessed as growth inhibition after 16 hrs by broth dilution method; type: functional; settings: K-12 BAS901, 16 h
How it was run: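 Kanamycin-resistant strain grown overnight in LB with kanamycin 50 µg/mL, diluted 10-fold, then shaken at 37 °C for 45 min–1 h (~10⁸ CFU/mL). Diluted ~1000-fold to 10⁵ CFU/mL in LB. DMSO stocks (20 mM) prepared as 4X working solutions in LB. Seven 1:2 serial dilutions mixed with equal-volume inoculum. OD600 read with shaking.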

[6] = test system: BT-549; test: Growth inhibition of human BT549 cells after 48 hrs by sulforhodamine B assay; type: functional; settings: BT-549, 48 h; how it was run: as §1
[7] = test system: DU-145; test: Growth inhibition of human DU145 cells after 48 hrs by sulforhodamine B assay; type: functional; settings: DU-145, 48 h; how it was run: as §1
[8] = test system: NCI-H460; test: Cytotoxicity against human NCI-H460 cells assessed as inhibition of cell viability by MTT assay; type: functional, cell-based
How it was run: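 NCI-H460 cells in RPMI 1640 with 10% FBS and 2 mM glutamine at 37 °C, 5% CO₂. Seeded at 10,000 cells/well for 12 h, then dosed in 1% FBS medium (DMSO below 0.1% final). MTT (10 µL of 5 mg/mL) for 4 h, formazan dissolved in DMSO for 45 min, absorbance at 562 nm. Triplicate wells, at least three runs (N = 9).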

[9] = test system: HCT-15; test: Growth inhibition of human HCT15 cells after 48 hrs by sulforhodamine B assay; type: functional; settings: HCT-15, 48 h; how it was run: as §1
[10] = test system: MDA-MB-435; test: Growth inhibition of human MDA-MB-435 cells after 48 hrs by sulforhodamine B assay; type: functional; settings: MDA-MB-435, 48 h; how it was run: as §1
[11] = test system: CAKI-1; test: Growth inhibition of human CAKI-1 cells after 48 hrs by sulforhodamine B assay; type: functional; settings: CAKI-1, 48 h; how it was run: as §1
[12] = test system: PC-3; test: Growth inhibition of human PC3 cells after 48 hrs by sulforhodamine B assay; type: functional; settings: PC-3, 48 h; how it was run: as §1
[13] = test system: SNB-75; test: Growth inhibition of human SNB75 cells after 48 hrs by sulforhodamine B assay; type: functional; settings: SNB-75, 48 h; how it was run: as §1
[14] = test system: MCF7; test: Growth inhibition of human MCF7 cells after 48 hrs by sulforhodamine B assay; type: functional; settings: MCF7, 48 h; how it was run: as §1
[15] = test system: Escherichia coli; test: Antibacterial activity against Escherichia coli K-12 MG1655 assessed as growth inhibition after 16 hrs by broth dilution method; type: functional; settings: K-12 substr. MG1655, 16 h
How it was run: (§2)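 Strains grown overnight in LB, diluted 10-fold, shaken at 37 °C for 45 min–1 h (~10⁸ CFU/mL), then diluted ~1000-fold to ~10⁵ CFU/mL. Broth dilution in LB: 20 mM DMSO stocks, 1:2 serial dilutions giving seven concentrations, inoculum added 1:1. OD600 read with shaking.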

[16] = Growth inhibition of human NCI-ADR-RES cells after 48 hrs by sulforhodamine B assay; type: functional; how it was run: as §1
[17] = test system: HT-29; test: Growth inhibition of human HT-29 cells after 48 hrs by sulforhodamine B assay; type: functional; settings: HT-29, 48 h; how it was run: as §1
[18] = test system: A498; test: Growth inhibition of human A498 cells after 48 hrs by sulforhodamine B assay; type: functional; settings: A498, 48 h; how it was run: as §1
[19] = test system: SK-MEL-5; test: Growth inhibition of human SK-MEL-5 cells after 48 hrs by sulforhodamine B assay; type: functional; settings: SK-MEL-5, 48 h; how it was run: as §1
[20] = test system: A549; test: Growth inhibition of human A549 cells after 48 hrs by sulforhodamine B assay; type: functional; settings: A549, 48 h; how it was run: as §1
[21] = Antibacterial activity against Bacillus subtilis JH642 containing trpC2 pheA1 assessed as growth inhibition after 16 hrs by broth dilution method; type: functional, Bacillus subtilis subsp. subtilis str. JH642; how it was run: as §2
[22] = test system: NCI-H460; test: Growth inhibition of human NCI-H460 cells after 48 hrs by sulforhodamine B assay; type: functional; settings: NCI-H460, 48 h; how it was run: as §1

Row | Compound | GI50 [1] | GI50 [2] | GI50 [3] | GI50 [4] | MIC [5] | GI50 [6] | GI50 [7] | IC50 [8] | GI50 [9] | GI50 [10] | GI50 [11] | GI50 [12] | GI50 [13] | GI50 [14] | MIC [15] | GI50 [16] | GI50 [17] | GI50 [18] | GI50 [19] | GI50 [20] | other results
1 | CCCCCCCCCCCCO[C@@H]1O[C@@H](C)[C@H](O[C@@H]2O[C@@H](C)[C@H](OC(C)=O)[C@@H](O[C@@H]3O[C@@H](C)[C@H](O)[C@@H](O[C@@H]4O[C@@H](C)[C@H](OC(C)=O)[C@@H](OC(C)=O)[C@H]4OC(C)=O)[C@H]3OC(C)=O)[C@H]2O)[C@@H](O)[C@H]1O | 910 nM | 850 nM | 920 nM | 800 nM | > 64 µM | 880 nM | 790 nM | 9800 nM | 1520 nM | 840 nM | 600 nM | 750 nM | 620 nM | 940 nM | > 64 µM | 2240 nM | 910 nM | 20 nM | 820 nM | 970 nM | MIC [21]: > 64 µM; GI50 [22]: 960 nM
2 | CCCCCCCCCCCCO[C@@H]1O[C@@H](C)[C@H](O[C@@H]2O[C@@H](C)[C@H](OC(C)=O)[C@@H](O[C@@H]3O[C@@H](C)[C@H](O)[C@@H](OC(C)=O)[C@H]3OC(C)=O)[C@H]2O)[C@@H](O)[C@H]1O | 3100 nM | 1200 nM | 1000 nM | 1490 nM | 32 µM (≈ 24 µg/mL) | 4540 nM | 2480 nM | 12500 nM | 7380 nM | 1490 nM | 6570 nM | 890 nM | 900 nM | 1620 nM | > 64 µM | 7920 nM | 1210 nM | 5130 nM | 1230 nM | 2080 nM | MIC [21]: 8 µM (≈ 6.01 µg/mL); GI50 [22]: 1540 nM
3 | CCCCCCCCCCCCO[C@@H]1O[C@@H](C)[C@H](O[C@@H]2O[C@@H](C)[C@H](OC(C)=O)[C@@H](O[C@@H]3O[C@@H](C)[C@H](OC(C)=O)[C@@H](O[C@@H]4O[C@@H](C)[C@H](O)[C@@H](O)[C@H]4OC(C)=O)[C@H]3OC(C)=O)[C@H]2O)[C@@H](O)[C@H]1O | 7170 nM | 3830 nM | 2840 nM | 6070 nM | > 64 µM | 8390 nM | 7470 nM | 12800 nM | 8330 nM | 7250 nM | 9240 nM | 6550 nM | 2180 nM | 5290 nM | > 64 µM | 8900 nM | 8130 nM | 5640 nM | 6270 nM | 8180 nM | MIC [21]: 8 µM (≈ 7.51 µg/mL); GI50 [22]: 8430 nM
